FLuc inh counter: firefly luciferase enzyme inhibitors, primary screen, artefact control for luciferase-based inhibitor screens, biochemical, luminescence, ATPLite; Luciferin 4-monooxygenase (Photinus pyralis), P08659; 10 min; inhibition, % at 10 µM; hit rate 1.5% among 200,000; AID 1006, 2008;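 active = inhibition above about 50% when tested at 10 µM, limit read from the data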
Target sequence (P08659 whole entry, looked up): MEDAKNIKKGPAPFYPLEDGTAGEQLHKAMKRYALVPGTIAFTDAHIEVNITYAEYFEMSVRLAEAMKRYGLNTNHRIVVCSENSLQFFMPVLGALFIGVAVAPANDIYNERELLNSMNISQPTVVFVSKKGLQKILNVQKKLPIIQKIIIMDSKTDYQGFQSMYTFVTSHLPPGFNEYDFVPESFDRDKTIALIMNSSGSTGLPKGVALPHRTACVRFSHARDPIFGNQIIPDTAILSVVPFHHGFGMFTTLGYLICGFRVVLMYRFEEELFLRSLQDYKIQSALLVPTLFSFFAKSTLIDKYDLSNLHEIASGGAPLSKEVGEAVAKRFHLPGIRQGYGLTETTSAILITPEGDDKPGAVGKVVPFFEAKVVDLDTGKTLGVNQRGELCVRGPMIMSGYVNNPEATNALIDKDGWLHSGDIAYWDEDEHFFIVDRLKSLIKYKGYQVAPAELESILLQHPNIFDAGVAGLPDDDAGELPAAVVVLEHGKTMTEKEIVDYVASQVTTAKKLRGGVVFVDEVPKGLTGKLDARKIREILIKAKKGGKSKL
FLuc act counter: FLuc activators, initial screening, artefact control for FLuc-dependent activation tests, biochemical, ATPlite luminescence. ATPlite luciferase biochemical, 10 min; 0 = ATP-free wells, 1 = DMSO control. activation factor at 10 µM. 200,000 tested, under 10 active. AID 1027, 2008;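 active = luciferase activation factor, scaled between plate controls, of at least 2 with compound at 10 µM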
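Material: Luciferase/luciferin reagent mix; Doses: test compounds dosed from 2 mM stocks in 100% DMSO; Schedule: 10 min incubation after luciferase reagent addition, room temperature; Measured by: luminescence from luciferase reaction; Read-out: luminescence gain marking luciferase activators.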
PPC-1+TRAIL kill: compounds killing PPC-1 cancer cells with TRAIL present, primary screen, TRAIL potentiator project, ATPLite luminescence, uHTS. PPC-1 cells + TRAIL, ATPLite viability luminescence. AID 1443, 2008. cell killing (% activity), % at 4 µM or 5 µM. hit rate 0.41% among 220,000;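 active = cell killing above 50% in the first pass at 4 µM, then a duplicate retest at 5 µM averaging 50% or more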;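 note: plate controls were cells with TRAIL plus DMSO for no effect and medium-only wells lacking cells for full effect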
TRAIL sens C8: viability loss with TRAIL in NB7+C8 cells, primary screen, TRAIL sensitizer project, cell-based, ATPlite luminescence. hit rate 1% among 360,000. inhibition (viability loss, TRAIL sensitization), % at 10 µM;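 active = compounds causing at least 50% loss of cell viability in the single-dose screen, relative to plate controls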
* = called active by the depositor; . = not tested or not shown. Most compounds without a hit are left out; they make up all but 1.5% or so of the library.

SMILES | FLuc inh counter | FLuc act counter | PPC-1+TRAIL kill | TRAIL sens C8
CCN1CCN(Cc2nnc(-c3ccc(C)cc3)o2)CC1 | . | . | . | -6
Cc1ccc(S(=O)(=O)N2CCOC2CNC(=O)C(=O)NCCN(C)C)cc1 (configuration not stated) | . | . | . | -14
Oc1cc(-c2ccc(N3CCCCC3)nc2)cc2cccnc12 | . | . | . | 74*
O=S(=O)(Nc1cccc(-c2ccc(N3CCCCCC3)nn2)c1)c1ccc(C(F)(F)F)cc1 | . | . | . | 14
CC(=O)CSc1ccc(-c2nc3cc(C)c(C)cc3[nH]2)cn1 | 85* | 0.1 | . | 78*
Nc1nc(=S)c2ncn(C3OC(CO)C(O)C3O)c2[nH]1 (configuration not stated) | . | . | -22 | 56*
O=[N+]([O-])c1ccc(S(=O)(=O)Nc2cccc(-c3ccc(N4CCOCC4)nn3)c2)cc1 | . | . | . | 51*
O=C(/C=C/c1ccco1)Nc1ccc2c(c1)OCO2 | 66* | 0.3 | 27 | 24
Nc1ccccc1C(=O)N=Nc1[nH]c(N)c2ccccc12 | 79* | 0.2 | 42 | 51*
C(=N\Nc1nc2ccccc2s1)/c1cccs1 | 48 | 0.5 | 32 | 21
CCn1ncc(/C=C/C(=O)c2ccccc2)c1C | 82* | 0.2 | 50 | 29
O=C(Nc1ccc(-c2nc3ccccc3[nH]2)cc1)C1CCCO1 (configuration not stated) | 90* | 0.1 | 21 | 73*
c1cncc(-c2nc3ccccc3s2)c1 | . | . | -6 | -13
Cc1ccc(NCc2nc3ccccc3n2C)c(C)c1 | . | . | . | 83*
COC(=O)CNC(c1ccccc1Cl)c1cc(Br)ccc1NS(=O)(=O)c1ccc(C)cc1 (configuration not stated) | -6 | 1.1 | 12 | 29
CCSC1=N/C(=C\c2ccc3c(c2)OCO3)C(=O)S1 | 0 | 1 | 21 | -18
CC(=O)c1nn(-c2ccc(Cl)cc2)cc1C(=O)c1ccccc1 | . | . | . | 13
Cc1ccc(S(=O)(=O)Nc2cccc3ncccc23)cc1 | . | . | 12 | -10
Nc1nc(-c2ccccc2)nc2nonc12 | . | . | . | -19
Cc1cc2nc(-c3ccc(SCC(=O)Nc4nccs4)nc3)[nH]c2cc1C | 33 | 0.7 | 25 | 59*
COc1ccc(/C=N/n2c(N)nc3ccccc32)cc1OC | 60* | 0.4 | 34 | 12
O=C(NCC(c1ccco1)N1CCN(c2ccccc2)CC1)C(=O)NC1CCCCC1 (configuration not stated) | . | . | . | 5
COC(=O)c1c(-c2ccccc2)csc1N1C(=O)Nc2ccccc2N1O | 71* | 0.3 | 9 | 23
O=C(Nc1ccc2ccccc2c1)c1ccccc1[N+](=O)[O-] | . | . | . | -6
CCOC(=O)c1cn2nc(N3CCCC3)ccc2n1 | . | . | 31 | 42
SMILES | FLuc inh counter | FLuc act counter | PPC-1+TRAIL kill | TRAIL sens C8
Cc1ccc(C(=O)c2ccc(C)cc2)cc1 | 11 | 0.9 | 19 | -6
COc1ccc(NC(=O)COc2cccc(-n3cnnn3)c2)cc1Cl | . | . | . | 4
Oc1ccc(-c2cc(-c3ccc(O)cc3)nc(-c3ccccc3)n2)cc1 | . | . | . | -9
O=C(Nc1ccc(Cl)cc1)Nc1ccccc1C(=O)O | 90* | 0.1 | . | 75*
CCCc1ccc(C(=O)/C=C/N(C)C)cc1 | 74* | 0.3 | 27 | 13
COc1ccc(N2Cc3ccccc3C2=O)cc1 | . | . | . | 67*
CSc1ncc(C(=O)Nc2cccc(C)c2C)c(C)n1 | . | . | . | -1
Cc1ccc2c(c1)c1nc3ccccc3nc1n2C | . | . | . | 2
CCCc1nnc(NC(=O)CCC(=O)N2CCC(Cc3ccccc3)CC2)s1 | . | . | . | 13
Cc1ccccc1CS(=O)(=O)CCC(=O)NCc1ccc(F)cc1Cl | . | . | . | -2
CC(=O)Nc1ccc2oc(-c3ccccc3)nc2c1 | 70* | 0.3 | 50 | 27
N#CC(C#N)=Cc1ccc(NC(=O)c2ccc(Br)cc2)cc1 | . | . | 21 | 13
CCc1ccc(S(=O)(=O)/N=C2\C=C(Nc3ccc(O)cc3)C(=O)c3ccccc32)cc1 | . | . | . | 97*
Cc1ccc(S(=O)(=O)NC2CCCCC2)cc1 | . | . | . | 0
O=C(COC(=O)c1c[nH]c2ccccc12)Nc1cccc(F)c1 | . | . | . | -5
N#Cc1cnc2cc(-c3ccccc3)nn2c1N | . | . | 13 | -34
Cc1cc(C)cc(N(CC(=O)NC(C)C)C(=O)CCC(=O)Nc2ccccn2)c1 | . | . | . | 3
CCOc1ccc(-c2nnc(-c3cccs3)o2)cc1 | 65* | 0.3 | 37 | 37
Cc1cc2nc3c(nc2cc1C)C(O)=C3O | . | . | 22 | 2
O=C(NCc1ccccc1)N(Cc1nc2ccccc2c(=O)[nH]1)C1CCCC1 | -7 | 1.1 | 12 | -4
O=C(Nc1ccc2ccccc2c1)c1ccccc1O | . | . | . | 72*
O=C(Nc1ccc(Cl)cc1Cl)c1ccc2c(c1)OCCO2 | . | . | . | 53*
COCCNC(=O)/C(C#N)=C/c1cc(C)n(-c2ccc(C)cc2)c1C | 72* | 0.3 | 48 | 62*
Nc1cccc(-c2nc3ccc(C(=O)c4ccccc4)cc3[nH]2)c1 | . | . | . | 63*
O=C(CC1NCCN(Cc2ccccc2)C1=O)Nc1ccccc1 (configuration not stated) | . | . | 0 | -25
SMILES | FLuc inh counter | FLuc act counter | PPC-1+TRAIL kill | TRAIL sens C8
CC1CCN(c2ccc(-c3cccc(NC(=O)C(F)(F)F)c3)nn2)CC1 | . | . | . | 97*
Cc1ccccc1NC(=O)c1onc2c1CCCC2 | 63* | 0.4 | 16 | 23
Cc1cc(/C=N/NC(=O)c2ccncc2)c(C)n1-c1cccc(C(F)(F)F)c1 | . | . | -2 | -5
CC1=NC(=O)C(N=Nc2ccccc2)N1c1ccccc1 (configuration not stated) | 8 | 0.9 | 18 | 13
Cn1cnc([N+](=O)[O-])c1Sc1ncnc2nc[nH]c12 | . | . | 17 | 67*
CC(C)C[C@H](NC(=O)c1nc[nH]c1C(=O)N[C@@H](CCCCNC(=O)OC(C)(C)C)C(=O)OC(C)(C)C)C(=O)OCc1ccccc1 | . | . | . | 63*
CCCOc1cccc(C(=O)Nc2ccc3c(c2)OCCO3)c1 | . | . | . | 52*
c1ccc2sc(SCSc3nc4ccccc4s3)nc2c1 | . | . | 0 | 7
COc1ccc(-c2cc(=O)c3ccccc3s2)cc1 | 67* | 0.3 | 41 | 54*
O=C(O/N=C1/CCCc2occc21)c1ccc(Cl)cc1Cl | . | . | 14 | 1
Fc1cccc2sc(Nc3nnc(-c4ccccc4)o3)nc12 | 77* | 0.2 | 40 | 53*
O=C(CN1C(=O)NC2(CCCCCCC2)C1=O)NCc1ccccc1 | . | . | . | -9
CC(=O)Nc1ccc(-c2nc3ccc(NC(C)=O)cc3o2)cc1 | . | . | . | 2
COCCNC(=S)N/N=C/c1ccc2c(c1)OCCO2 | 59* | 0.4 | 30 | 23

Bioassay records from PubChem BioAssay.
